Shown are actives, neighbours in structure and some others; about 2.7% of the full set was active somewhere.
pPAFAH FP inh = inhibitors of human plasma PAF acetylhydrolase (pPAFAH); Q13093; recombinant pPAFAH, FP-rhodamine probe fluorescence polarization; inhibition, % at 3.39 µM; hit rate 1.5% among 330,000; AID 463082;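 active means inhibition above the mean inhibition across the screen plus 3 SD, cut at about 25% in these data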;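 further: inhibitors block binding of the rhodamine activity-based probe so polarization drops; 0% = enzyme with DMSO and 100% = wells lacking pPAFAH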
PAFAH1B3 FP inh = inhibitors of human PAFAH1B3; recombinant PAFAH1B3, FP-rhodamine probe, fluorescence polarization; hit rate 0.28% among 340,000; Q15102; inhibition, % at 3.39 µM;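 active means inhibition above the screen-wide average of all tested compounds plus 3 SD, cut at about 25% in these data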;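 further: 0% = enzyme with DMSO only and 100% = wells lacking PAFAH1B3 protein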
PAFAH2 FP inh = PAFAH2 (human) inhibition; Q99487; recombinant PAFAH2, FP-rhodamine activity probe, fluorescence polarization; inhibition, % at 3.39 µM; hit rate 0.99% among 340,000;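 active means inhibition above the mean over all tested compounds plus 3 SD, cut at about 30% in these data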;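 further: inhibitors block probe labeling of enzyme so polarization drops; 0% = enzyme with DMSO and 100% = wells lacking PAFAH2 protein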
PAFAH1B2 FP inh = blocks human PAF acetylhydrolase 1b catalytic subunit 2; P68402; recombinant PAFAH1B2, FP-rhodamine activity probe, fluorescence polarization; inhibition, % at 3.39 µM; hit rate 1.2% among 340,000;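 active means inhibition above the mean of all tested compounds plus 3 SD, cut at about 24% in these data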;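 further: 0% = enzyme with DMSO and 100% = wells lacking PAFAH1B2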
ARFGAP1 inh = inhibits rat ARF GTPase activating protein 1; Q62848; inhibition, % at 16.5 µM; hit rate 0.26% among 360,000; Arfgap1-stimulated ARF1 GTP hydrolysis, GDP FP detection;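 active means inhibition above a per-plate limit, mean inhibition of low control wells plus 3 SD, cut at about 25% in these data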;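 further: 0% = DMSO wells with enzyme and 100% = wells lacking Arfgap1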
Target sequence (Q62848 1-136 limits assumed): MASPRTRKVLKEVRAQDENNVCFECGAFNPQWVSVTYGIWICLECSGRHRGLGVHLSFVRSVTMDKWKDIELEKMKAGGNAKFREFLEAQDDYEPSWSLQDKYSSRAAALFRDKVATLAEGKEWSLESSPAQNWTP
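Repeats: one replicate per compound; assay system: rat Arfgap1 catalytic domain, aa 1-136; times: enzyme reaction 120 min at 25 °C after 20 min preincubation; detection: FP of antibody-bound GDP Alexa 633 tracer, ex 620/em 688 nm; benchmarks: high control wells lacking Arfgap1, low control full reaction with DMSO; reagent: human ARF1(Δ1-17)-GTP substrate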
ASAP1 inh = inhibitors of human ASAP1 ArfGAP activity. ASAP1-stimulated ARF1 GTP hydrolysis, GDP FP detection. inhibition, % at 16.5 µM. hit rate 0.19% among 360,000. AID 624377; in the data active means inhibition above about 25%;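 further: 0% = vehicle with enzyme and substrate and 100% = no enzyme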
Target sequence (Q9ULH1 325-724 limits assumed): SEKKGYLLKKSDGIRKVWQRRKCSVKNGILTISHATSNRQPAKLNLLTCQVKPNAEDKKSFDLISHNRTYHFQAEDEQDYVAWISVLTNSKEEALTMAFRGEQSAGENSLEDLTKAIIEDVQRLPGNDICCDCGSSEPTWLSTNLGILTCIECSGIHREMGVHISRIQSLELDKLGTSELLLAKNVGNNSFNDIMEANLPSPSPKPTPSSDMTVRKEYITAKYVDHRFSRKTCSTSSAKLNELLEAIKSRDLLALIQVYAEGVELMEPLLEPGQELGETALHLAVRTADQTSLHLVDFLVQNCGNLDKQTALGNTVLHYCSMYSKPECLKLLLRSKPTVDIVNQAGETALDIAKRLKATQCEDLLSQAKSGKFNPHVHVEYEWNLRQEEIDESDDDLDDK
pPAFAH confirm = confirmation of human plasma PAF acetylhydrolase (pPAFAH) inhibitors; AID 463230; hit rate 72% among 2,300; recombinant pPAFAH, FP-Rh probe fluorescence polarization; inhibition, % at 3.39 µM; shares compounds with pPAFAH FP inh;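 active means mean inhibition of the triplicate above the hit cutoff set for the earlier primary screen, cut at about 25% in these data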;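 further: 0% = enzyme with DMSO and 100% = wells lacking pPAFAH enzyme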
The depositor's hits bear a star; / = no result given; ! = a repeat was not active.

SMILES	pPAFAH FP inh	PAFAH1B3 FP inh	PAFAH2 FP inh	PAFAH1B2 FP inh	ARFGAP1 inh	ASAP1 inh	pPAFAH confirm
CCN(CC)c1ccc(C=Nc2ccc(C)cc2C)c(O)c1	3	4	2	0	-4	-6	/
CCOC(=O)C1=C(C)NC(C)=C(C(=O)OCC)C1C(=O)OCC(=O)NC(C)c1ccccc1 (stereo not drawn)	/	5	2	2	-4	11	/
Cc1ccc(C(=O)NNC(=O)CCCN2C(=O)/C(=C/c3ccccc3Cl)SC2=S)cc1	46*	-12	3	2	-14	-10	53*
CCCCNC(=O)NC12CC3CC(CC(C3)C1)C2	-1	-6	7	4	6	7	/
O=C(NCCCCC(NC(=O)c1ccccc1)C(=O)O)OCc1ccccc1 (stereo not drawn)	/	/	/	/	-3	-15	/
CCn1nc2cc(C(=O)NCCc3cccs3)ccc2c1OC	50*	6	6	1	-15	12	2
Cc1cc(Nc2cc(Cl)cc(Cl)c2)cc(=O)n1-c1cc(Cl)cc(Cl)c1	/	/	/	/	9	10	/
COC(=O)[C@]12C[C@H](CC(=O)N3CCN(C(=O)C4CC4)CC3)C(=O)N(Cc3ccccc3)C1=C[C@H](C1CCCC1)O[C@@H]2C	/	/	/	/	-11	-5	/
Oc1ccc(/C=N/Nc2ccc(Cl)nn2)c(O)c1O	57*	16	29	1	-1	0	12
CCC1CN(C(=O)NCc2ccc(C)cc2)c2cc(C)ccc2O1 (stereo not drawn)	/	6	-4	-5	2	-5	/
CCOC(=O)Cc1cc(=O)n2[nH]c(-c3ccc(Cl)cc3)cc2n1	35*	3	19	5	0	-6	8
Cc1cc2cc(C(c3nnnn3Cc3ccco3)N3CCc4ccccc43)c(=O)[nH]c2cc1C (stereo not drawn)	30*	7	11	3	2	22	/
CC(=O)Nc1ccc(C(=O)OCC(=O)NC2CCCCCC2)cc1	/	/	/	/	-2	-6	/
COc1ccc(CCn2cnn3c(=O)c4ccccc4nc3c2=O)cc1OC	/	/	/	/	3	11	/
Oc1c(Cl)cc(Cl)cc1/C=C/c1ccc2cccc(O)c2n1	51*	11	14	1	8	11	49*
CCN1C(=O)C2C(c3ccccc3F)NC(Cc3ccc(O)cc3)(C(=O)OC)C2C1=O (stereo not drawn)	48*	7	7	7	10	-3	2
CC(=O)N1CCN(c2ccc(NCc3ccc(-c4ccc(Br)cc4)o3)cc2)CC1	41*	12	8	7	4	11	26*
COC(=O)c1ccc2nc(-c3cccc(Cl)c3)c(Cc3ccccc3C(F)(F)F)n2c1	/	/	/	/	-5	-4	/
N[C@@H](Cc1cc(I)c(Oc2ccc(O)c(I)c2)c(I)c1)C(=O)O	69*!	3	27	7	12	14	71*
CCc1ccc(Nc2n[n+](-c3ccccc3)c(-c3c(Cl)cccc3Cl)s2)cc1	56*	2	7	0	3	-9	34*
Cc1coc2c1C(=O)C(=O)c1c-2ccc2c1CCCC2(C)C	56*	7	76*	27*	-3	7	70*
CCc1nnc(NC(=O)CSc2nc3[nH]c(=O)cc(O)c3s2)s1	2	-2	2	0	-7	-3	/
CCN(CC)C(=O)CSc1nnc(CNc2ccc(F)cc2)n1-c1ccccc1	-2	2	3	6	-21	0	/
CCCCN1CC(COCc2ccccc2)Oc2cccc(NCc3cc(OC)c(OC)c(OC)c3)c2S1(=O)=O (stereo not drawn)	/	/	/	/	1	-7	/
O=C1C(=Cc2ccco2)CCCC1=Cc1ccco1	/	-1	10	2	3	9	/
SMILES	pPAFAH FP inh	PAFAH1B3 FP inh	PAFAH2 FP inh	PAFAH1B2 FP inh	ARFGAP1 inh	ASAP1 inh	pPAFAH confirm
Cn1c2ccccc2c2cc(/C=N/NC(=O)c3cc(O)ccc3O)ccc21	57*	59*	24	30*	14	0	28*
NC1=NC(=O)/C(=C/c2cc(Br)c(O)c(Br)c2)S1	48*	34*	10	-3	-11	-6	42*
COc1ccc(-n2c(C)cc(/C=C3\SC(=O)NC3=O)c2C)cc1	40*	1	1	0	8	-4	23
CCCc1nc2ccc(C(=O)OC)cn2c1Cc1ccccc1OC	/	/	/	/	-6	-4	/
FC(F)C(F)(F)C(F)(F)C(F)(F)c1cc(-c2ccccc2)n[nH]1	56*	4	1	-5	3	18	50*
CNS(=O)(=O)c1cccc(C(=O)OCC(=O)Nc2ccc(Cl)cn2)c1	6	6	21	0	10	1	/
O=C(O)Cc1c[nH]c2ccccc12	2	14	3	5	/	2	/
COC(=O)c1ccccc1NC(=O)/C=N/O	2	20	8	5	0	7	/
Cc1cc2c(NCc3ccccc3)ncnc2s1	4	2	0	-4	-4	-3	/
C/C(=N/NS(=O)(=O)c1ccc(C)cc1)c1cccc(NC(=O)c2cccc(Cl)c2)c1	11	2	1	-2	6	24	/
COc1cc2cc3c(N)c(C(=O)Nc4sc(C)c(C)c4C#N)sc3nc2cc1OC	52*	14	23	7	-19	10	14
O=[N+]([O-])c1cc2c(ccc3occc32)o1	/	/	/	/	0	2	/
O=C(O)CCc1ccc(-c2ccc(Br)cc2)n1Cc1ccco1	45*	-3	18	5	-2	-15	33*
NS(=O)(=O)c1ccc(N2CCCC2=O)c([N+](=O)[O-])c1	44*	5	2	6	4	8	4
COc1ccccc1C(=O)N1CCN(C(=O)[C@@H](Cc2ccccc2)NC(=O)[C@H]2O[C@@H](n3ccc(=O)[nH]c3=O)[C@H](O)[C@@H]2O)CC1	/	/	/	/	21	-2	/
C/C(N)=C(/C#N)C(=O)COC(=O)c1cc(C)n(-c2ccc(F)cc2)c1C	36*	7	7	5	2	-8	28*
C[C@H]1COc2cc(N3CCOCC3)ccc2S(=O)(=O)N1	/	/	/	/	-7	-11	/
Cc1ccc(-n2ncc3c2CCCC3NC(=O)CCCN2CCCC2=O)cc1C (stereo not drawn)	10	2	4	6	2	-3	/
CCN1CC(CN(C)Cc2nc(-c3ccco3)oc2C)CC1=O (stereo not drawn)	5	6	6	4	-8	-7	/
COc1ccc(C)cc1Nc1n[n+](-c2ccccc2)c(-c2c(Cl)cccc2Cl)s1	53*	/	/	/	-9	4	53*
CC(/C=C1\SC(=S)N(c2ccc(C(=O)O)cc2)C1=O)=C\c1ccccc1	35*	4	10	2	-22	-5	28*

Source: PubChem (The Scripps Research Institute Molecular Screening Center)
